miR122 inh: inhibitors of miR-122 in Huh7 cells; activation (reporter increase), % at 12.5 µM; 0.3% of 340,000 active; Huh7 miR-122 Renilla luciferase sensor, 48 h; neutral wells = 0, positive control = 100;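 active means mean replicate activation score at least 90 and every replicate individually at or above 90; inconclusive means only one of the two criteria met; inactive means neither criterion met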;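 further: higher luciferase means less miR-122 activity so hits act as miR-122 inhibitors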
CAL PDZ FP-1: inhibitors of human CAL PDZ peptide binding; 0.02% of 330,000 active; Q9HD26; inhibition, % at 20 µM; purified CAL PDZ, TMR-peptide fluorescence polarization, 1 h;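 active means highest replicate inhibition of at least 40%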;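 further: plate controls were DMSO neutral control wells for no effect and unlabeled competitor peptide control wells for full effect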
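material = purified tagged CAL PDZ domain construct (CerCALP) | buffer or medium = sodium phosphate/NaCl buffer pH 7.4 with TCEP, IgG, Thesit | reagent = TMR-labelled reporter peptide T*-PRC34 bound in PDZ groove | incubation = 1 h room-temperature incubation prior to read | measured by = fluorescence polarization (mP) | evaluation = percent inhibition from loss of millipolarization | control set = unlabelled peptide and DMSO controls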
CAL PDZ FP-2: CAL PDZ (human) peptide binding inhibition; purified CAL PDZ, TMR-peptide fluorescence polarization, 1 h; inhibition, % at 24.9 µM; AID 602252; 0.92% of 300,000 active; Q9HD26;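 active means mean inhibition of at least 30% with at least half of replicates also reaching 30%; inconclusive means no clear call, values can overlap the other calls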;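 further: 0% = DMSO neutral control and 100% = excess unlabeled competitor peptide PRC23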
PglD inh: blocks C. jejuni PglD acetyltransferase activity. AID 602405. purified PglD enzyme, DTNB colorimetric CoA detection. inhibition, % at 12.5 µM. 0.098% of 360,000 active; in the data active means inhibition above about 16%, passing the limit was not always enough; inconclusive means no clear call, values can overlap the other calls
Cneo AK release: Cryptococcus neoformans lysis via adenylate kinase release | C. neoformans lysis, adenylate kinase release luminescence, 4 h; normalised: neutral wells 0, clomiphene wells 100 | lysis activity, % at 15 µM | 0.2% of 360,000 active | AID 651654;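 active means mean lysis activity across replicates of at least 80%, whatever share of replicates individually reach that level; inactive means mean lysis activity below 80%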
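Assay system: Cryptococcus neoformans yeast cells / Dosing: single-point compound dose / Timing: 4 h at 37 °C static, read 1 h later / Measured by: luminescence of released adenylate kinase using an AK detection reagent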
PglD inh SP: blocks Campylobacter jejuni PglD acetyltransferase activity; shares compounds with PglD inh; Purified C. jejuni PglD, DTNB absorbance 412 nm; inhibition, % at 20 µM; 320 tested, under 10 active;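 active means mean inhibition across replicates of at least 20% with every single replicate also at 20% or more; inconclusive means mean inhibition at least 20% but some replicate falls below 20%; inactive means mean inhibition under 20% and not all replicates reach it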;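 further: initial rate of CoA release by acetyl transfer from AcCoA to the UDP-4-amino sugar; 0% = median of neutral control wells and 100% = median of positive control wells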
The depositor's hits bear a star; [ ] = another dose, or the depositor's remark. A selection: hits, their analogues and other compounds. The true share with any hit is near 1.1%.

CCOC(=O)C1=C(CC)Nc2ccccc2N/C1=N\S(=O)(=O)c1ccccc1F was read as miR122 inh 2, CAL PDZ FP-1 -1, CAL PDZ FP-2 -8, PglD inh 2 and Cneo AK release 0.
CC(=O)Nc1sc2c(c1CN1CCN(C)CC1)CCCC2 was read as miR122 inh -5, CAL PDZ FP-1 -1, CAL PDZ FP-2 -6, PglD inh 59*, Cneo AK release 7 and PglD inh SP 1.
`O=C1CSC(c2cccnc2)N1Cc1cccnc1` (stereo unspecified) gave miR122 inh -5, CAL PDZ FP-1 0, PglD inh 23*, Cneo AK release -1 and PglD inh SP 11.
Cc1noc(C)c1NC(=O)N[C@H]1CC[C@@H](CCNC(=O)C2CCCC2)O[C@H]1CO was read as miR122 inh 3[16.7 µM], PglD inh 1 and Cneo AK release -1.
`CCn1c(=O)cc(SCC(=O)N2CCN(c3ccccc3OC)CC2)c2ccccc21` gave miR122 inh -4, CAL PDZ FP-1 -1, PglD inh 33*, Cneo AK release 1 and PglD inh SP inconclusive.
Screening CN(c1ccc(C(=O)N2CCCCC2)cc1)S(=O)(=O)c1ccccc1 returned miR122 inh 7, CAL PDZ FP-1 0, CAL PDZ FP-2 4, PglD inh 2 and Cneo AK release 2.
For CCNCCNC(=O)c1c(O)c2cccc3c2n(c1=O)CCC3 the results were miR122 inh -5, CAL PDZ FP-1 -1, CAL PDZ FP-2 -3, PglD inh 22*, Cneo AK release 1 and PglD inh SP -16.
Screening O=S(=O)(Nc1cccnc1)c1ccc(Br)c2ccccc12 returned miR122 inh 15, CAL PDZ FP-1 1, PglD inh 66*, Cneo AK release 3 and PglD inh SP 9.
`COc1ccc(C(c2c(NC(=O)c3ccco3)sc(C)c2C)N2CCOCC2)cc1` (stereo unspecified) gave CAL PDZ FP-1 3, CAL PDZ FP-2 5, PglD inh -3 and Cneo AK release -1.
CCOc1cc(C2NC(=O)NC(c3ccccc3)=C2C(C)=O)ccc1OC(C)=O (stereo unspecified) was read as miR122 inh -6, CAL PDZ FP-1 -2, CAL PDZ FP-2 -3, PglD inh 23*, Cneo AK release 2 and PglD inh SP -4.
Screening Cc1c(NS(=O)(=O)c2ccccc2F)c(=O)n(-c2ccccc2)n1C returned miR122 inh -2, CAL PDZ FP-1 -3, CAL PDZ FP-2 -4, PglD inh -4 and Cneo AK release 1.
Screening Nc1c(N(Cc2ccco2)C(=O)COc2ccc(Cl)cc2)c(=O)[nH]c(=O)n1Cc1ccccc1 returned CAL PDZ FP-1 -1, CAL PDZ FP-2 1, PglD inh 1 and Cneo AK release -1.
Screening O=C(NCCCN=C1NS(=O)(=O)c2ccccc21)c1ccncc1 returned miR122 inh 0, CAL PDZ FP-1 -2, PglD inh 25*, Cneo AK release -5 and PglD inh SP 2.
For CCOC(=O)C1=C(C)NC(C)=C(C(=O)OCC)C1C(=O)OCC(=O)N(C)Cc1ccccc1 the results were miR122 inh 5, CAL PDZ FP-1 0 and CAL PDZ FP-2 -2.
For O=S(=O)(Nc1ccc(Cl)cc1)c1cccc2nsnc12 the results were miR122 inh 120*, CAL PDZ FP-1 1, CAL PDZ FP-2 -1, PglD inh 21*, Cneo AK release -6 and PglD inh SP -5.
`Cc1[nH]c2ccccc2c1/C=N/NC(=O)c1cc(C(C)C)[nH]n1` gave CAL PDZ FP-1 2 and CAL PDZ FP-2 6.
C[C@@H](NC(=O)C[C@H]1CC[C@@H](NC(=O)C2CCC2)[C@@H](CO)O1)c1ccccc1 was read as PglD inh 5 and Cneo AK release 54.
Screening CC(C)(O)C#Cc1ccc([C@@H]2[C@H](CO)N3CCCCN(S(C)(=O)=O)C[C@@H]23)cc1 returned miR122 inh -1[16.7 µM], PglD inh 0 and Cneo AK release 9.
c1ccc(CNCCN2CCNCC2)nc1 was read as miR122 inh 17, CAL PDZ FP-1 0, CAL PDZ FP-2 -2, PglD inh 30*, Cneo AK release 0 and PglD inh SP -50.
CCOC(=O)c1c2n(c3ccc(O)cc13)CCCCC2 was read as miR122 inh 7, CAL PDZ FP-1 1, CAL PDZ FP-2 -2, PglD inh 25*, Cneo AK release -1 and PglD inh SP 4.
O=C(C1CC1)N1CC[C@@H]2[C@@H](CO)Nc3ccc(Br)cc3[C@@H]21 was read as miR122 inh -5[16.7 µM], PglD inh -1 and Cneo AK release -1.
O=C1N=C2SCCN2/C1=C\c1ccc(Cl)cc1 was read as miR122 inh -2, CAL PDZ FP-1 0, CAL PDZ FP-2 -4, PglD inh 30*, Cneo AK release -4 and PglD inh SP -2.
CC=Cc1ccc2n(c1=O)C[C@@H]1[C@@H](CO)[C@H](C(=O)N[C@@H](C)c3ccccc3)N(C(=O)c3cnccn3)[C@H]21 (mixture of isomers) was read as PglD inh -2 and Cneo AK release -3.
CC(C)=CCC[C@H](C)C[C@@H]1CC2=C(C(=O)OC(C)(C)O2)[C@H](c2ccc(Cl)cc2)O1 was read as miR122 inh -3, PglD inh 2 and Cneo AK release 0.
For Cc1ccccc1-c1nc(-c2ccc(NC(=O)c3ccc(Br)o3)cc2)no1 the results were miR122 inh -6, CAL PDZ FP-1 -2, PglD inh 31*, Cneo AK release -7 and PglD inh SP 2.
Screening NC(=O)CSc1nc2cc(S(=O)(=O)N3CCOCC3)ccc2o1 returned miR122 inh -2, CAL PDZ FP-1 0, CAL PDZ FP-2 0, PglD inh 1 and Cneo AK release -1.
O=C([C@H]1[C@H](CO)[C@H]2Cn3c(ccc(/C=C/c4ccccc4)c3=O)[C@@H]1N2)N1CCCCC1 was read as miR122 inh 2[16.7 µM], PglD inh -5 and Cneo AK release 42.
`C[C@H]1CN([C@@H](C)CO)C(=O)c2cc(N(C)C)ccc2O[C@H]1CN(C)S(=O)(=O)c1ccc(Cl)cc1` gave miR122 inh 4[16.7 µM], PglD inh 10 and Cneo AK release -5.
`Cc1noc(C)c1NC(=O)Nc1ccc2c(c1)C(=O)N([C@H](C)CO)C[C@@H](C)[C@@H](CN(C)C(=O)Nc1ccc3c(c1)OCO3)O2` gave miR122 inh 7[16.7 µM], PglD inh 2 and Cneo AK release 39.
`CN(C[C@H]1[C@@H](c2ccccc2)[C@@H](CO)N1C(=O)C1CC1)C(=O)c1ccccn1` gave miR122 inh -7[16.7 µM], PglD inh -3 and Cneo AK release 5.
COc1ccc(CC(=O)NC(=S)NNC(=O)COc2c(C)cccc2C)cc1 was read as miR122 inh -3, CAL PDZ FP-1 0, CAL PDZ FP-2 -5, PglD inh 23*, Cneo AK release 2 and PglD inh SP -4.
O=C(COc1ncnc2ccccc12)N1CCOCC1 was read as miR122 inh -5, CAL PDZ FP-1 0, CAL PDZ FP-2 -4, PglD inh 3 and Cneo AK release 3.

Screening results as filed in PubChem.
